Assay results reported in ChEMBL document CHEMBL3526054, “Substituted imidazole of 5-fluoro-2-[4-[(2-phenyl-1H-imidazol-5-yl)methyl]-1-piperazinyl]pyrimidine Inactivates cytochrome P450 2D6 by protein adduction” (Drug Metab Dispos, 2011).

Key:
Cytochrome P450 2D6 [1] = target: T1, Cytochrome P450 2D6 (Homo sapiens, UniProt P10635); assay: (§1) Inhibition of catalytic activity of recombinant human CYP2D6 expressed in Escherichia coli co-expressing P450 reductase assessed as hydroxybufuralol activity at 16 uM after <15 mins by HPLC analysis in presence of NADPH; assay type: ADME; conditions: recombinant enzyme, 0.25 h, 16 µM
CYP2D6 [2] = target: T2, CYP2D6 (Homo sapiens, UniProt P10635); assay: Inhibition of catalytic activity of […] assessed as loss of native heme in hemochrome at 16 uM after <15 mins by HPLC analysis in presence of NADPH; assay type: ADME
Cytochrome P450 2D6 [3] = target: T1, Cytochrome P450 2D6; assay: Covalent binding affinity to human CYP2D6 with P450 reductase assessed per nmol of enzyme after 60 mins by protein precipitation and scintillation counting analysis in presence of NADPH; conditions: 1 h
Cytochrome P450 2D6 [4] = target: T1, Cytochrome P450 2D6; assay: Covalent binding affinity to human CYP2D6 with P450 reductase assessed per nmol of enzyme after 60 mins by protein precipitation and scintillation counting analysis in absence of NADPH; conditions: 1 h
Cytochrome P450 2D6 [5] = target: T1, Cytochrome P450 2D6; assay: Partition ratio of […] assessed as number of molecules of compound metabolized per molecule of inactivated enzyme after 60 mins by HPLC analysis; assay type: ADME; conditions: recombinant enzyme, 1 h
Cytochrome P450 2D6 [6] = target: T1, Cytochrome P450 2D6; assay: Binding affinity to recombinant human CYP2D6 expressed in Escherichia coli co-expressing P450 reductase by spectral analysis; assay type: ADME; conditions: read-out: Ks
Method in brief: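 Purified recombinant CYP2D6 (from E. coli), 1 μM in 100 mM potassium phosphate pH 7.4, split between two cuvettes at room temperature. Ligand (0.05–16 μM, in water) titrated into the sample cuvette, solvent into the reference. Difference spectra recorded 350–500 nm. ΔA430–395 plotted against concentration. Ks obtained by nonlinear fit to the quadratic tight-binding equation.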

CYP2D6 [7] = target: T2, CYP2D6; assay: Inhibition of catalytic activity of recombinant human CYP2D6 expressed in Escherichia coli co-expressing P450 reductase assessed as loss of ability to bind CO at 16 uM after <15 mins by […] in presence of NADPH; assay type: ADME
Method in brief: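 Purified CYP2D6 (1 μM) reconstituted with 2 μM P450 reductase, 30 μM dilauroyl-PC, catalase and SOD in 100 mM KPi pH 7.4, with 16 μM compound and an NADPH-generating system. Incubated up to 25 min. Controls lacked compound or NADPH system. Quenched with detergent buffer. Reduced-CO difference spectrum read 400–500 nm; P450 from A450–A475 (91 mM⁻¹cm⁻¹), expressed relative to time 0.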

Cytochrome P450 2C19 = Cytochrome P450 2C19 (Homo sapiens, UniProt P33261); assay: Drug metabolism assessed as CYP2C19 (unknown origin)-mediated retention time of metabolite by LC-MS/MS analysis in presence of NADPH; assay type: ADME
Cytochrome P450 2D6 [8] = target: T1, Cytochrome P450 2D6; assay: Inhibition of CYP2D6 (unknown origin); assay type: ADME
Cytochrome P450 2D6 [9] = target: T1, Cytochrome P450 2D6; assay: Drug metabolism assessed as human CYP2D6 with P450 reductase-mediated retention time of metabolite by LC-MS/MS analysis in presence of NADPH; assay type: ADME
Cytochrome P450 2C9 = Cytochrome P450 2C9 (Homo sapiens, UniProt P11712); assay: Drug metabolism assessed as CYP2C9 (unknown origin)-mediated retention time of metabolite by LC-MS/MS analysis in presence of NADPH; assay type: ADME
CYP2D6 [10] = target: T2, CYP2D6; assay: as §1; assay type: ADME; conditions: probe bufuralol (hydroxybufuralol formation)
CYP2D6 [11] = target: T2, CYP2D6; assay: Inhibition of catalytic activity of recombinant human CYP2D6 expressed in Escherichia coli co-expressing P450 reductase assessed as loss of native heme in hemochrome at 16 uM after <15 mins by hemochrome assay in presence of NADPH; assay type: ADME
Method in brief: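 Purified CYP2D6 (1 μM) with 2 μM reductase, 30 μM dilauroyl-PC, catalase, SOD and 16 μM compound in 100 mM KPi pH 7.4, incubated 0–40 min with an NADPH-generating system. Controls lacked compound or NADPH system. Quenched in detergent buffer, then pyridine (22%) and NaOH (0.01 N, final) added. Dithionite-reduced spectrum 520–620 nm; heme from A557–A575 (32.4 mM⁻¹cm⁻¹), relative to time 0.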

T1 sequence (P10635 whole entry): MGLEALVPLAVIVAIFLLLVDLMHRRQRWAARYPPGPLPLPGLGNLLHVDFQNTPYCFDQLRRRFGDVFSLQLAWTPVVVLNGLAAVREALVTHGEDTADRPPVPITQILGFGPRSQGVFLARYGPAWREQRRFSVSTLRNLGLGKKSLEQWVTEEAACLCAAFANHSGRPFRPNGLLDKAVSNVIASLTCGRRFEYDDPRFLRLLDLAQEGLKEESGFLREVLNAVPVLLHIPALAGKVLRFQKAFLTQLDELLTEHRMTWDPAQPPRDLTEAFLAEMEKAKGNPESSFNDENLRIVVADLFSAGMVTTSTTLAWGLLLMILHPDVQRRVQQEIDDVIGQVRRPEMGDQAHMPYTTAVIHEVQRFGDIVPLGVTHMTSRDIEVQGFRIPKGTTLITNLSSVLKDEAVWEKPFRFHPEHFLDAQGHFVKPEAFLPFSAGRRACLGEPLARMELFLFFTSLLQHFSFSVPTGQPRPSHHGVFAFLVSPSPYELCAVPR
T2 sequence (P10635 whole entry): as above
Sequence of Cytochrome P450 2C9 (P11712 whole entry): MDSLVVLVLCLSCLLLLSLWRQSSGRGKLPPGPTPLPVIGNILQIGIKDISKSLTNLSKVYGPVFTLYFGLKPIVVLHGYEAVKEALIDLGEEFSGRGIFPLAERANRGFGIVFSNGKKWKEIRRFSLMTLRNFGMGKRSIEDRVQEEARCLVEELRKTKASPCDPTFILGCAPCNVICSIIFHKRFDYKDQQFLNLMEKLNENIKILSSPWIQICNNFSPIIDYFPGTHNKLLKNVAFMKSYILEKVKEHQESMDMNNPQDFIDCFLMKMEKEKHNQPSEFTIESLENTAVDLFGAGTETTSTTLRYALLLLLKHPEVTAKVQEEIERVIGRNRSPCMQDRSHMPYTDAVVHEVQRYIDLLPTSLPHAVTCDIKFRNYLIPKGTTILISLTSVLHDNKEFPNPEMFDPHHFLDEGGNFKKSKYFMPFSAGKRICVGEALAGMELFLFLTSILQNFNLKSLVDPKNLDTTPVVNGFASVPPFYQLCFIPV
Sequence of Cytochrome P450 2C19 (P33261 whole entry): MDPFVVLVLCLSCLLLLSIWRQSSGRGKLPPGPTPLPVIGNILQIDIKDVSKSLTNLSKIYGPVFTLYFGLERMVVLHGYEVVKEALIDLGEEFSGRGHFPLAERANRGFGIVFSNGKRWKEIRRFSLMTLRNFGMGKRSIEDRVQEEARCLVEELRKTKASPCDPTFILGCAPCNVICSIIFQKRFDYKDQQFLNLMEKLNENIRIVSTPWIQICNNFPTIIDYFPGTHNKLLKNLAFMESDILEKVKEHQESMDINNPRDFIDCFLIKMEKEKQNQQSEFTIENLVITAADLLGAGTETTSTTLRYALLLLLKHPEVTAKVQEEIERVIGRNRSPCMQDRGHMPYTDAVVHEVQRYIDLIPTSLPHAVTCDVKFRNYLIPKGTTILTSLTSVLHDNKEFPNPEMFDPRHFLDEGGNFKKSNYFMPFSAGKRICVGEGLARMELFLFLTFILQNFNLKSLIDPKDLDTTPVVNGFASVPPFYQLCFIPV

SMILES	inhibition (INH) (Cytochrome P450 2D6 [1])	inhibition at 0.25 h, 16 µM (CYP2D6 [2])	PB (Cytochrome P450 2D6 [3])	PB (Cytochrome P450 2D6 [4])	Ratio (Cytochrome P450 2D6 [5])	Kd (Cytochrome P450 2D6 [6])	inhibition at 0.25 h, 16 µM (CYP2D6 [7])	Retention_time (Cytochrome P450 2C19)	Ki (Cytochrome P450 2D6 [8])	Retention_time (Cytochrome P450 2D6 [9])	Retention_time (Cytochrome P450 2C9)	inhibition at 0.25 h, 16 µM (CYP2D6 [10])	inhibition at 0.25 h, 16 µM (CYP2D6 [11])
COc1ccc2c(c1)[C@]13CCCC[C@@H]1[C@H](C2)N(C)CC3 [DEXTROMETHORPHAN]	Active	–	–	–	–	–	–	–	–	–	–	–	–
Fc1cnc(N2CCN(Cc3cnc(-c4ccccc4)[nH]3)CC2)nc1	–	25%	3.15 nmol	1.95 nmol	3	390 nM	25%	17 min	550 nM	17 min	17 min	90%	15%
CCc1nc(C)c(CN2CCN(c3cc(C(F)(F)F)ccn3)CC2)[nH]1	–	–	–	–	99	–	–	–	–	–	–	–	–
